The source of these data is ChEMBL document CHEMBL1145208, “3-Substituted imidazo[1,2-d][1,2,4]-thiadiazoles: a novel class of factor XIIIa inhibitors” (J Med Chem, 2005).

Series [1] can be described thus: Solubility at pH 7.4 was determined. It is filed as physicochemical. The note with it: buffer. The essentials: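 Aqueous solubility of the inhibitors measured at pH 7.4, reported in mg/mL.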
Series [2] concerns the target T1, Coagulation factor XIII A chain (Homo sapiens, UniProt P00488).
T1 sequence (P00488 whole entry): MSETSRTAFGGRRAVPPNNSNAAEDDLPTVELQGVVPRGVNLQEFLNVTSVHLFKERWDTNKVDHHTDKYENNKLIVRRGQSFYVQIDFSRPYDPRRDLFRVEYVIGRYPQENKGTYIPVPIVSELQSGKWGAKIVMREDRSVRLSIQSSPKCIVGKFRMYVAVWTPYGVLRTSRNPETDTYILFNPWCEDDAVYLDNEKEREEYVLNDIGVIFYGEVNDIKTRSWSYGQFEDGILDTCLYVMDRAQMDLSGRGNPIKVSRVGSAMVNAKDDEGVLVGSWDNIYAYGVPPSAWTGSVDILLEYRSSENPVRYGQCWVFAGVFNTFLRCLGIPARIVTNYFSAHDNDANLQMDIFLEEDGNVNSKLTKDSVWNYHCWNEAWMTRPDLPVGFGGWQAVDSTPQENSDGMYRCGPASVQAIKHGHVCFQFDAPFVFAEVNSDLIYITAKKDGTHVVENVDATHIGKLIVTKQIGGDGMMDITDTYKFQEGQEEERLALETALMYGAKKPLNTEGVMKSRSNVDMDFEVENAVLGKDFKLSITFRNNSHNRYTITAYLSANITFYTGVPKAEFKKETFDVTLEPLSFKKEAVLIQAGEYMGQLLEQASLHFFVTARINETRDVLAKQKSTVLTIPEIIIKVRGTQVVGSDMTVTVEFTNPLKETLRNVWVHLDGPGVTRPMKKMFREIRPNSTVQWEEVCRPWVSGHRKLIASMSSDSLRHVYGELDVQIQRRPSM
Nature of the series: In vitro inhibitory concentration of compound against factor XIIIa.

Series [3] relates to Cell line. Nature of the series: Concentration causing reduction in fibrin gamma-chain cross-linking in platelet-depleted human plasma. It counts as functional.

≈ marks a conversion by molar mass, not a printed value.

As to `O=C(O)CN(CCCCCCNS(=O)(=O)c1ccccc1[N+](=O)[O-])c1nsc2nccn12`, the solubility in series [1] stood at 0.38 mg/mL (≈ 787 µM).
Compound `O=[N+]([O-])c1ccc(S(=O)(=O)NCCCCCCNc2n[s+]c3[n-]ccn23)cc1` gave a concentration for half-maximal inhibition (IC50) in series [2] of 0.91 µM.
The compound `O=[N+]([O-])c1ccccc1S(=O)(=O)NCCCCCCNc1nsc2nccn12` registered a Concentration in series [3] of 160 µM.
`O=[N+]([O-])c1ccccc1S(=O)(=O)NCCCCCCNc1ncccc1[N+](=O)[O-]` gave an IC50 in series [2] of 170 µM.
